# Measurements reported in publication PMC6634314 (Cell chemical biology, 2019).
# Assays:
# [1] = target: YES1 (Homo sapiens, UniProt P07947); experiment: MIB washout assay; assay type: binding; conditions: H23 cells, 1 μM 4h, MIB pulldown ratio SM1-71/SM1-71-R
# [2] = target: AAK1 (Homo sapiens, UniProt Q2M2I8); experiment: MIB washout assay; assay type: binding; conditions: H23 cells, 1 μM 4h, MIB pulldown ratio SM1-71/SM1-71-R
# [3] = target: T1, SRC (Homo sapiens, UniProt P12931); experiment: MIB washout assay; assay type: binding; conditions: H23 cells, 1 μM 4h, MIB pulldown ratio SM1-71/SM1-71-R
# Target sequence in this assay (P12931 whole entry): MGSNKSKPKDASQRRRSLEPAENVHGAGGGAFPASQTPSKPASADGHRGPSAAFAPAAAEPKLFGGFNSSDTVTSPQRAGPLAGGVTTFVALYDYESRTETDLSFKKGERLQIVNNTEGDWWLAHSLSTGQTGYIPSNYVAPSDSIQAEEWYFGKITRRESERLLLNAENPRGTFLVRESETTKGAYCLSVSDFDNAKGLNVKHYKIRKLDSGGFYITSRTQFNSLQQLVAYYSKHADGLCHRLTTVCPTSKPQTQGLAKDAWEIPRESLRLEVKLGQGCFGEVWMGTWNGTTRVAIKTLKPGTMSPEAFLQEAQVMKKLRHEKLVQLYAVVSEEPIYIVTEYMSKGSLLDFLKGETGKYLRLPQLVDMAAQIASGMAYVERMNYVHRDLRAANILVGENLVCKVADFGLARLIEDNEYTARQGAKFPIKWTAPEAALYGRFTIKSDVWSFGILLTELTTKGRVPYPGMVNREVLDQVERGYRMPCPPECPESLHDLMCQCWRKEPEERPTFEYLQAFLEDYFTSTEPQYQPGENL
# [4] = target: BMP2K (Homo sapiens, UniProt Q9NSY1); experiment: MIB washout assay; assay type: binding; conditions: H23 cells, 1 μM 4h, MIB pulldown ratio SM1-71/SM1-71-R
# [5] = system: MAP3K1; experiment: MIB washout assay; assay type: binding, Human; conditions: H23 cells, 1 μM 4h, 0h post-washout, MIB pulldown ratio SM1-71/SM1-71-R
# [6] = system: MAPK1; experiment: MIB washout assay; assay type: binding, Human; conditions: H23 cells, 1 μM 4h, MIB pulldown ratio SM1-71/SM1-71-R
# [7] = system: PIK3C3; experiment: MIB washout assay; assay type: binding, Human; conditions: H23 cells, 1 μM 4h, MIB pulldown ratio SM1-71/SM1-71-R
# [8] = system: PIK3R4; experiment: MIB washout assay; assay type: binding, Human; conditions: H23 cells, 1 μM 4h, MIB pulldown ratio SM1-71/SM1-71-R
# [9] = system: DDR1; experiment: MIB washout assay; assay type: binding, Human; conditions: H23 cells, 1 μM 4h, MIB pulldown ratio SM1-71/SM1-71-R
# [10] = system: MET; experiment: MIB washout assay; assay type: binding, Human; conditions: H23 cells, 1 μM 4h, MIB pulldown ratio SM1-71/SM1-71-R
# [11] = system: PIP4K2C; experiment: MIB washout assay; assay type: binding, Human; conditions: H23 cells, 1 μM 4h, MIB pulldown ratio SM1-71/SM1-71-R
# [12] = system: EIF2AK3; experiment: MIB washout assay; assay type: binding, Human; conditions: H23 cells, 1 μM 4h, MIB pulldown ratio SM1-71/SM1-71-R
# [13] = system: CSNK1G1; experiment: MIB washout assay; assay type: binding, Human; conditions: H23 cells, 1 μM 4h, MIB pulldown ratio SM1-71/SM1-71-R
# [14] = system: CDK17; experiment: MIB washout assay; assay type: binding, Human; conditions: H23 cells, 1 μM 4h, MIB pulldown ratio SM1-71/SM1-71-R
# [15] = system: PRKD3; experiment: MIB washout assay; assay type: binding, Human; conditions: H23 cells, 1 μM 4h, MIB pulldown ratio SM1-71/SM1-71-R
# [16] = system: WEE1; experiment: MIB washout assay; assay type: binding, Human; conditions: H23 cells, 1 μM 4h, MIB pulldown ratio SM1-71/SM1-71-R
# [17] = system: ACVR1B; experiment: MIB washout assay; assay type: binding, Human; conditions: H23 cells, 1 μM 4h, MIB pulldown ratio SM1-71/SM1-71-R
# [18] = system: MARK2; experiment: MIB washout assay; assay type: binding, Human; conditions: H23 cells, 1 μM 4h, MIB pulldown ratio SM1-71/SM1-71-R
# [19] = system: TK2; experiment: MIB washout assay; assay type: binding, Human; conditions: H23 cells, 1 μM 4h, MIB pulldown ratio SM1-71/SM1-71-R
# [20] = system: FYN; experiment: MIB washout assay; assay type: binding, Human; conditions: H23 cells, 1 μM 4h, MIB pulldown ratio SM1-71/SM1-71-R
# [21] = system: CSNK1A1; experiment: MIB washout assay; assay type: binding, Human; conditions: H23 cells, 1 μM 4h, MIB pulldown ratio SM1-71/SM1-71-R
# [22] = system: CSNK1D; experiment: MIB washout assay; assay type: binding, Human; conditions: H23 cells, 1 μM 4h, MIB pulldown ratio SM1-71/SM1-71-R
# [23] = system: CSNK1G3; experiment: MIB washout assay; assay type: binding, Human; conditions: H23 cells, 1 μM 4h, MIB pulldown ratio SM1-71/SM1-71-R
# [24] = target: T2, AURKA (Homo sapiens, UniProt O14965); experiment: MIB washout assay; assay type: binding
# T2 sequence (O14965 1-403): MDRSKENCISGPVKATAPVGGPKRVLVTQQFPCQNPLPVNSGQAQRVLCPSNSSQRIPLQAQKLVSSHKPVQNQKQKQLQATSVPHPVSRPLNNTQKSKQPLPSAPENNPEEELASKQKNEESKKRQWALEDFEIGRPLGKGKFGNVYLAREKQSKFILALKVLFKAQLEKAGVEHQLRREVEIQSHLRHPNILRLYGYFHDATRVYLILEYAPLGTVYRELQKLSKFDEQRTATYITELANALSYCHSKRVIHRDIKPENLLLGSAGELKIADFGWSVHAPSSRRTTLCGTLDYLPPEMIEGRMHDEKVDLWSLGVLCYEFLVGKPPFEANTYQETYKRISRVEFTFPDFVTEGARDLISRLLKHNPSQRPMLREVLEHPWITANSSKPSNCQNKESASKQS
# [25] = system: H23-KRAS^G12C non-small cell lung cancer (NSCLC) cell line; experiment: proliferation assay; assay type: cell-based, Human
# Method in brief: (§1)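 NSCLC lines were mycoplasma-tested and treated with various concentrations of test compound for 72 h. Cell viability was then measured by CellTiter-Glo luminescence.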
# [26] = system: Calu-6-KRAS^Q61K; experiment: proliferation assay; assay type: cell-based, Human; conditions: Calu-6-KRAS^Q61K cells (Fig. S2)
# Method in brief: as §1
# [27] = target: MAP2K7 (Homo sapiens, UniProt O14733); experiment: mass shift assay; assay type: binding; conditions: incubated 4 and 24h
# Method in brief: (§2)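 Kinase protein at 0.12 mM in 10 mM HEPES pH 7.5, 500 mM NaCl, incubated with 0.2 mM test compound at 4°C for 4 h and 24 h. Samples were diluted in 0.1% formic acid and desalted on a C3 pre-column. ESI-TOF was run in positive mode at 120 V, and intact mass was obtained by deconvolution to detect the adduct.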
# [28] = target: GSK3B (Homo sapiens, UniProt P49841); experiment: mass shift assay; assay type: binding; conditions: incubated 4 and 24h
# Method in brief: as §2
# [29] = target: MAPK3 (Homo sapiens, UniProt P27361); experiment: mass shift assay; assay type: binding; conditions: incubated 4 and 24h
# Method in brief: as §2
# [30] = target: T1, SRC; experiment: mass shift assay; assay type: binding; conditions: incubated 4 and 24h
# Method in brief: as §2
# [31] = target: MAP2K1 (Homo sapiens, UniProt Q02750); experiment: mass shift assay; assay type: binding; conditions: incubated 4 and 24h
# Method in brief: as §2
# [32] = target: LIMK1 (Homo sapiens, UniProt P53667); experiment: MIB dose-dependent kinase inhibition assay; assay type: binding; conditions: read-out: IC50 in the MIB assay, H23 cell lysate, overnight 4°C
# [33] = system: CDK13; conditions: H23 cells, 1 μM 4h, MIB pulldown ratio SM1-71/SM1-71-R
# Chain of AAK1 (Q2M2I8 whole entry): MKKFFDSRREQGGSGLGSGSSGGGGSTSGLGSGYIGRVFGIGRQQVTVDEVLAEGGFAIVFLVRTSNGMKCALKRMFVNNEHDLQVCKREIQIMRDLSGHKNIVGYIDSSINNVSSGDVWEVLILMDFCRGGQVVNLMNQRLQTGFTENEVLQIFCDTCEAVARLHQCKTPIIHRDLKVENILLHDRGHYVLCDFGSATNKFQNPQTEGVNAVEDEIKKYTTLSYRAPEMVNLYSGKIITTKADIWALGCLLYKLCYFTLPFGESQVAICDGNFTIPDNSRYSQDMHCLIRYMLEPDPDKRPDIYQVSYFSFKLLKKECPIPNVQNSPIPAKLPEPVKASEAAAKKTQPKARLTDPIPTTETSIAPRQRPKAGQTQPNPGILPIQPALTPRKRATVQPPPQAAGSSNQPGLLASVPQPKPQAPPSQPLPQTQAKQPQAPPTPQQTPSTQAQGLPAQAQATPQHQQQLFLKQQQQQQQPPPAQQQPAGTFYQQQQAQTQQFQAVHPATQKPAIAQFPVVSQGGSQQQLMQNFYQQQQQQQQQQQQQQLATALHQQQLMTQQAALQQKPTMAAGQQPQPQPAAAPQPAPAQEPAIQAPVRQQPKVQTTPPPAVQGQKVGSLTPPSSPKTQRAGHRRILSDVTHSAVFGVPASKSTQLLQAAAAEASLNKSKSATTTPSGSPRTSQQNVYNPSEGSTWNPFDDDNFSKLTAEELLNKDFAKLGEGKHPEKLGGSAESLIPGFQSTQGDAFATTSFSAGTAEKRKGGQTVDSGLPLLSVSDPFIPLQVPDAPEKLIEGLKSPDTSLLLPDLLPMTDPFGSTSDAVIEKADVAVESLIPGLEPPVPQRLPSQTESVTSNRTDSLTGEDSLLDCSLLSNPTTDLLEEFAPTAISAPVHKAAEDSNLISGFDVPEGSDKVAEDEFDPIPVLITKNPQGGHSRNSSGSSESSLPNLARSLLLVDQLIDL
# Chain of YES1 (P07947 whole entry): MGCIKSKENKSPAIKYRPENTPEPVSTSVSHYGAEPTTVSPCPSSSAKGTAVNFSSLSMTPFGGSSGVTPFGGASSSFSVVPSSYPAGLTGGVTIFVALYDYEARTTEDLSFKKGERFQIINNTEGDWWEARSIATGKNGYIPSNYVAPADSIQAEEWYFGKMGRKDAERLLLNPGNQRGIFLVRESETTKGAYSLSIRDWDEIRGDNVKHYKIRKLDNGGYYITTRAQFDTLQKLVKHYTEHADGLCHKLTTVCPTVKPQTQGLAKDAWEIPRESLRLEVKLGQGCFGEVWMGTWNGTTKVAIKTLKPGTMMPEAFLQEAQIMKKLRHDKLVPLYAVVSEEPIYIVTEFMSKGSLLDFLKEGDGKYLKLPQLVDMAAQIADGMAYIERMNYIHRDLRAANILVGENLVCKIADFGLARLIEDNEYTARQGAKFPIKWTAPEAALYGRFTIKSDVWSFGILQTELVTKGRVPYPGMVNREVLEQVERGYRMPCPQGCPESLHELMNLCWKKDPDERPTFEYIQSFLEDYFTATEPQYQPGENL
# Chain of BMP2K (Q9NSY1 whole entry): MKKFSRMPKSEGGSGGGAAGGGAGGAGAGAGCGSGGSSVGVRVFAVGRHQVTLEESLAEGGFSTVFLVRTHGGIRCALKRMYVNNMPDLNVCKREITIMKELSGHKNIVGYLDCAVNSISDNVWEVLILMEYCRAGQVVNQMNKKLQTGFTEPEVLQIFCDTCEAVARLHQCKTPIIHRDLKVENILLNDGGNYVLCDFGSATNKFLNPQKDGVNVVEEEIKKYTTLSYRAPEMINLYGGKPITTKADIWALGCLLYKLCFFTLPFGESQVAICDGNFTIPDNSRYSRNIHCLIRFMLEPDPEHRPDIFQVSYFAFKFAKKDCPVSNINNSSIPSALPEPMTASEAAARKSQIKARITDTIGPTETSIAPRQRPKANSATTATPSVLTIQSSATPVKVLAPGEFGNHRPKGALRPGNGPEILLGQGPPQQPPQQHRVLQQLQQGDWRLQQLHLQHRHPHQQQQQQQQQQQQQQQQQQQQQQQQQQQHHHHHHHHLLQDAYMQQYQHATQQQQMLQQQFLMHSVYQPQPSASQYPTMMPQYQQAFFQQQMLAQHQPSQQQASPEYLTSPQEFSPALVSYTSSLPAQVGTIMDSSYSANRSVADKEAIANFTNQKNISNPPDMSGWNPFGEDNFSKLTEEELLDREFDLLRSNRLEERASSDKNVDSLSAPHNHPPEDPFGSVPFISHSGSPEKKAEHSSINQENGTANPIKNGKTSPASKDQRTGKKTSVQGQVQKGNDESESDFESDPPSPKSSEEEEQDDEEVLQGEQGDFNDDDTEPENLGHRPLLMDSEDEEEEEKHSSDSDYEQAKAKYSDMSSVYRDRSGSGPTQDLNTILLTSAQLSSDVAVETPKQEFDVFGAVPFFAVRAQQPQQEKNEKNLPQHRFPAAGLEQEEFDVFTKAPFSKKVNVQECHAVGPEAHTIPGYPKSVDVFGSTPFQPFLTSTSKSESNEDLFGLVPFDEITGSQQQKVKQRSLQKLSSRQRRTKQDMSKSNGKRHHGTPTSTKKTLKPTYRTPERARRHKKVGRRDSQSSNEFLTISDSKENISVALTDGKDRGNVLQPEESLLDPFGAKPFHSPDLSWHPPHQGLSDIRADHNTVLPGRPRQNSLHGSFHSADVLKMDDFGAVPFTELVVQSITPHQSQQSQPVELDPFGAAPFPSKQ
# Chain of MAP2K7 (O14733 whole entry, species assumed): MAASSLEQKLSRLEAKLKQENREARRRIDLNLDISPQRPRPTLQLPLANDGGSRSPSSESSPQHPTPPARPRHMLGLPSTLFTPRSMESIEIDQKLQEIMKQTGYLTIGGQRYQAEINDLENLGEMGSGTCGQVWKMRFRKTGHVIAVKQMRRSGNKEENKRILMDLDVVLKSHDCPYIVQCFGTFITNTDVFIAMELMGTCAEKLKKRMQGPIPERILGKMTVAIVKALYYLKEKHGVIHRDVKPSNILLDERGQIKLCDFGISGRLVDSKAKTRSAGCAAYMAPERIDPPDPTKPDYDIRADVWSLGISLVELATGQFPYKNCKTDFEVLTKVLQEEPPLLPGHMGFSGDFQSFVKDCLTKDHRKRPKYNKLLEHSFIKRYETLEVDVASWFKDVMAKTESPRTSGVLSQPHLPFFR
# Chain of MAPK3 (P27361 whole entry): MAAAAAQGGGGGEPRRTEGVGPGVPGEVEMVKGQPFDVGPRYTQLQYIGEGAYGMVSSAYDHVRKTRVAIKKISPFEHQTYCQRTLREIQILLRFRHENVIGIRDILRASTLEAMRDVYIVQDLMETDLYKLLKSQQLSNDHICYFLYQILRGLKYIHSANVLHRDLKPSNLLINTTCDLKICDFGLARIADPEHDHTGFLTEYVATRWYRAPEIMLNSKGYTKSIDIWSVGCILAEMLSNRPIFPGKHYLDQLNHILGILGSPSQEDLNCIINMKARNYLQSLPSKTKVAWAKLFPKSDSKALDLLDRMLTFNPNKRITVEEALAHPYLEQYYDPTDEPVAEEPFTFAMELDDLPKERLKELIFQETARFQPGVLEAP
# Chain of MAP2K1 (Q02750 whole entry, species assumed): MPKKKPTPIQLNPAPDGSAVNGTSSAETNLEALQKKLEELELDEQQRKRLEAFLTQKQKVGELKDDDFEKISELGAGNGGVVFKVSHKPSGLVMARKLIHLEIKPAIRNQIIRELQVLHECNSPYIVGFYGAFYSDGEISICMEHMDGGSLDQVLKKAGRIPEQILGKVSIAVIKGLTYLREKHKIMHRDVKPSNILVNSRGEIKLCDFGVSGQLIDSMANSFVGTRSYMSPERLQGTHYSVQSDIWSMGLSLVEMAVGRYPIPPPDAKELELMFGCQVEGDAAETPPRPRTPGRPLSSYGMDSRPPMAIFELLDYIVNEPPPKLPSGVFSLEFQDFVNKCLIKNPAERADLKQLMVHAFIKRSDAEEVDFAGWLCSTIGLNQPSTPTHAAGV
# Chain of GSK3B (P49841 whole entry, species assumed): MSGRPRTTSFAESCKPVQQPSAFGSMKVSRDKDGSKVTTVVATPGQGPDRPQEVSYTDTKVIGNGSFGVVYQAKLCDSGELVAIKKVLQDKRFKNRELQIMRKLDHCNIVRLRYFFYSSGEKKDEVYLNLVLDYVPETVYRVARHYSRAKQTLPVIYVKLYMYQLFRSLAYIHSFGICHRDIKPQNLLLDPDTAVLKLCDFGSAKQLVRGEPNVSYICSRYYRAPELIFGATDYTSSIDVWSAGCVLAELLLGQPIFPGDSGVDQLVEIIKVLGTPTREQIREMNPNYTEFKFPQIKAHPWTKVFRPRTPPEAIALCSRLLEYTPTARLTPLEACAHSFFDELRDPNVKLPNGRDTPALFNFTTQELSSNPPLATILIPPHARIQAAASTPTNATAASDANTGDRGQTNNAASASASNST
smiles,measurement,setting,value
C=CC(=O)Nc1ccccc1Nc1nc(Nc2ccc(N3CCN(C)CC3)cc2)ncc1Cl [SM1-71],BI-0h,[1]; 0h post-washout,0.21
same,BI-6h,[1]; 6h post-washout,0.1
same,BI-0h,[2]; 0h post-washout,0.27
same,BI-6h,[2]; 6h post-washout,0.32
same,BI-0h,[3]; 0h post-washout,0.19
same,BI-6h,[3]; 6h post-washout,0.13
same,BI-0h,[4]; 0h post-washout,0.23
same,BI-6h,[4]; 6h post-washout,0.27
same,BI-0h,[5],0.2
same,BI-0h,[6]; 0h post-washout,0.19
same,BI-6h,[6]; 6h post-washout,0.39
same,BI-0h,[7]; 0h post-washout,0.28
same,BI-6h,[7]; 6h post-washout,0.44
same,BI-0h,[8]; 0h post-washout,0.36
same,BI-6h,[8]; 6h post-washout,0.47
same,BI-0h,[9]; 0h post-washout,0.68
same,BI-6h,[9]; 6h post-washout,0.59
same,BI-0h,[10]; 0h post-washout,0.75
same,BI-6h,[10]; 6h post-washout,0.53
same,BI-0h,[11]; 0h post-washout,0.8
same,BI-6h,[11]; 6h post-washout,0.6
same,BI-0h,[12]; 0h post-washout,0.8
same,BI-6h,[12]; 6h post-washout,0.66
same,BI-0h,[13]; 0h post-washout,0.55
same,BI-6h,[13]; 6h post-washout,0.81
same,BI-0h,[14]; 0h post-washout,0.46
same,BI-6h,[14]; 6h post-washout,0.76
same,BI-0h,[15]; 0h post-washout,0.59
same,BI-6h,[15]; 6h post-washout,0.72
same,BI-0h,[16]; 0h post-washout,0.98
same,BI-6h,[16]; 6h post-washout,0.63
same,BI-0h,[17]; 0h post-washout,0.9
same,BI-6h,[17]; 6h post-washout,0.92
same,BI-0h,[18]; 0h post-washout,0.74
same,BI-6h,[18]; 6h post-washout,1.13
same,BI-0h,[19]; 0h post-washout,0.83
same,BI-6h,[19]; 6h post-washout,0.95
same,BI-0h,[20]; 0h post-washout,0.81
same,BI-6h,[20]; 6h post-washout,0.91
same,BI-0h,[21]; 0h post-washout,0.91
same,BI-6h,[21]; 6h post-washout,0.74
same,BI-0h,[22]; 0h post-washout,0.71
same,BI-6h,[22]; 6h post-washout,0.78
same,BI-0h,[23]; 0h post-washout,0.77
same,BI-6h,[23]; 6h post-washout,0.75
same,BI-0h,"[24]; H23 cells, 1 μM 4h, 0h post-washout, MIB pulldown ratio SM1-71/SM1-71-R",1.16
same,BI-6h,"[24]; H23 cells, 1 μM 4h, 6h post-washout, MIB pulldown ratio SM1-71/SM1-71-R",2.38
same,Binding,[24]; class from BI 0h and 6h,"Strongly Reversible (BI0h,6h greater than 1 suggesting a strong preference for reversible mode of inhibition)"
same,growth inhibitory effects,[25]; H23-KRAS^G12C cells (Fig. S2),strong growth inhibitory effects
same,IC50,"[25]; proliferation assays, H23-KRAS^G12C cells (Fig. S2A)",400 nM
same,growth inhibitory effects,[26],strong growth inhibitory effects
same,covalent adduct formation (mass shift),[27],formed covalent adducts
same,covalent adduct formation (mass shift),[28],formed covalent adducts
same,covalent adduct formation (mass shift),[29],formed covalent adducts
same,covalent adduct formation (mass shift),[30],formed covalent adducts
same,covalent adduct formation (mass shift),[31],formed covalent adducts
same,IC50,[32],< 10 nM
same,BI-0h,[33]; 0h post-washout,0.57
same,BI-6h,[33]; 6h post-washout,0.57
